The target of assay [1] is Estrogen receptor (Bos taurus) (UniProt Q9XSB5+P49884). Nature of the assay: Evaluated for relative binding affinity (RBA) for calf uterine estrogen receptor. It is filed as protein assay. A digest of the protocol:
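Calf uterine cytosol (105000g supernatant; final protein 3 mg/mL) in Tris-EDTA-azide buffer pH 7.5. Incubated with 5 nM [³H]estradiol and competitor (10⁻⁹–10⁻⁴ M) for 18 h at 4 °C. Free ligand removed with dextran-coated charcoal, bound counted by scintillation. Nonspecific binding measured with 5 μM estradiol. RBA = estradiol/competitor molar ratio at 50% displacement ×100.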

The test system of assay [2] is MCF7. Nature of the assay: Inhibition of [3H]thymidine incorporation into hormone sensitive MCF-7 human breast cancer cells at 10e-5 M. The assay is classed as functional. Summed up:
(§1)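 MCF-7 cells kept two weeks in medium with 5% charcoal-treated calf serum, 37 °C, 5% CO₂. About 2×10⁴ cells per well; compound added next day in 0.1% ethanol, ethanol-only controls, medium changed on day 4. Cells counted on day 7 by Coulter counter; [³H]thymidine 1 μCi/well for 2 h. Mean of six dishes.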
In general terms: Uptake of a labelled nucleoside into DNA is a usual measure of proliferation.

For assay [3], the system named is MCF7. Nature of the assay: Inhibition of [3H]thymidine incorporation into hormone sensitive MCF-7 human breast cancer cells at 10e-6 M. It is filed as functional. Summed up: as §1
Assay [4] deals with MCF7. In words: Reduction of cell number of hormone sensitive MCF-7 human breast cancer cells at 10e-5 M.
The test system of assay [5] is MCF7. Nature of the assay: Reduction of cell number of hormone sensitive MCF-7 human breast cancer cells at 10e-6 M.
The subject of assay [6] is MCF7. Nature of the assay: Percentage cell number change as treated/control in hormone sensitive MCF-7 cell proliferation assay at 10e-6 M or 10e-5 M. It is filed as functional, Homo sapiens. Summed up:
as §1

Assay [7] has as its system MCF7. In words: Percentage [3H]thymidine incorporation treated/control in hormone sensitive MCF-7 cell proliferation assay at 10e-5 M or 10e-6 M. It is filed as functional, Homo sapiens. Summed up:
as §1

Assay [8] is filed under the species Rattus norvegicus. In words: (§2) Change in DMBA-induced mammary tumor area in rats after 28 day therapy at 3 mg dose (experiment-1). It is filed as functional. A digest of the protocol:
(§3)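 Female Sprague–Dawley rats given a single 20 mg DMBA dose by gavage in 1 mL olive oil at 50 days old. Randomized once tumor area per animal exceeded 140 mm². Compound given sc in olive oil (1 mL/kg), dose per kg, once daily Monday–Thursday, double dose Friday. Tumor area from caliper measurement of two perpendicular axes, twice weekly. Significance by Wilcoxon–Mann–Whitney U test.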

The species entered for assay [9] is Rattus norvegicus. In words: Complete remission of DMBA-induced mammary tumors in rats at 3 mg dose. The assay is classed as functional. Summed up: as §3
The species named for assay [10] is Rattus norvegicus. Nature of the assay: Partial remission of DMBA-induced mammary tumors in rats at 3 mg dose. It is filed as functional. Summed up: as §3
Assay [11] is filed under the species Rattus norvegicus. Nature of the assay: Percentage progressive DMBA-induced mammary tumors in rats at 3 mg dose (experiment-1). It is filed as functional. Summed up: as §3
Assay [12] is filed under the species Rattus norvegicus. In words: Percentage static unchanged DMBA-induced mammary tumors in rats at 3 mg dose (experiment-1). It is filed as functional. A digest of the protocol:
as §3

For assay [13], the species on record is Rattus norvegicus. In words: Final tumor number in DMBA-induced tumor bearing rats at 3 mg dose (experiment-1). The assay is classed as functional. Summed up: as §3
The species named for assay [14] is Rattus norvegicus. Nature of the assay: Initial tumor number in DMBA-induced tumor bearing rats at 3 mg dose (experiment-1). The assay is classed as functional. A digest of the protocol:
as §3

Assay [15] is filed under the species Rattus norvegicus. Described as §2. The assay is classed as functional. Summed up: as §3
The source holds these as a separate data set.

For assay [16], the target named is T1, Estrogen receptor (Mus musculus) (UniProt O08537+P19785). In words: Uterotrophic activity in mice as uterus dry weight (mg)/body weight (g) *100 at 0.2 ug. The assay is classed as functional, tissue-based. A digest of the protocol: (§4)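 Immature 19-day-old female NMRI mice, 10 per group. Compound in olive oil injected sc on 3 consecutive days, dose per animal; vehicle-only controls, estrone as reference. Killed 24 h after last injection. Uteri fixed in Bouin solution, dried at 100 °C for 24 h. Value = uterine dry weight (mg)/body weight (g) ×100, mean of 10 animals ± SD.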

Assay [17] deals with T1, Estrogen receptor (Mus musculus). Nature of the assay: Uterotrophic activity in mice as uterus dry weight (mg)/body weight (g) *100 at 1 ug. The assay is classed as functional, tissue-based. A digest of the protocol: as §4
For assay [18] the target is unchanged. Nature of the assay: Uterotrophic activity in mice as uterus dry weight (mg)/body weight (g) *100 at 25 ug. It is filed as functional, tissue-based. A digest of the protocol:
as §4

Assay [19] has the same target. In words: Uterotrophic activity in mice as uterus dry weight (mg)/body weight (g) *100 at 5 ug. It is filed as functional, tissue-based. A digest of the protocol: as §4
The target is the same in assay [20]. Nature of the assay: Uterotrophic activity in mice as uterus dry weight (mg)/body weight (g) *100 at 125 ug. It is filed as functional, tissue-based. A digest of the protocol:
as §4

The species named for assay [21] is Rattus norvegicus. In words: Complete remission of DMBA-induced mammary tumors in rats at 1 mg dose. It is filed as functional. A digest of the protocol: as §3
The species named for assay [22] is Rattus norvegicus. In words: Partial remission of DMBA-induced mammary tumors in rats at 1 mg dose. It is filed as functional. A digest of the protocol:
as §3

For assay [23], the species on record is Rattus norvegicus. Nature of the assay: Complete remission of DMBA-induced mammary tumors in rats at 4 mg dose. The assay is classed as functional. A digest of the protocol:
as §3

The species named for assay [24] is Rattus norvegicus. Nature of the assay: Partial remission of DMBA-induced mammary tumors in rats at 4 mg dose. It is filed as functional. Summed up: as §3
Assay [25] is filed under the species Rattus norvegicus. Nature of the assay: (§5) Change in DMBA-induced mammary tumor area in rats after 28 day therapy at 4 mg dose (experiment-2). It is filed as functional. A digest of the protocol: as §3
The species entered for assay [26] is Rattus norvegicus. Described as §5. It is filed as functional. A digest of the protocol: as §3
This is another data set of the same source.

The species entered for assay [27] is Rattus norvegicus. Nature of the assay: Percentage progressive DMBA-induced mammary tumors in rats at 1 mg dose (experiment-1). It is filed as functional. Summed up:
as §3

For assay [28], the species on record is Rattus norvegicus. In words: Percentage static unchanged DMBA-induced mammary tumors in rats at 1 mg dose (experiment-1). It is filed as functional. Summed up:
as §3

Assay [29] is filed under the species Rattus norvegicus. In words: Percentage progressive DMBA-induced mammary tumors in rats at 4 mg dose (experiment-1). The assay is classed as functional. A digest of the protocol: as §3
Assay [30] is filed under the species Rattus norvegicus. In words: Percentage static unchanged DMBA-induced mammary tumors in rats at 4 mg dose (experiment-1). It is filed as functional. A digest of the protocol:
as §3

The species named for assay [31] is Rattus norvegicus. In words: Final tumor number in DMBA-induced tumor bearing rats at 1 mg dose (experiment-1). It is filed as functional. A digest of the protocol: as §3
Assay [32] is filed under the species Rattus norvegicus. In words: Final tumor number in DMBA-induced tumor bearing rats at 4 mg dose (experiment-2). The assay is classed as functional. Summed up: as §3
The species entered for assay [33] is Rattus norvegicus. Nature of the assay: Initial tumor number in DMBA-induced tumor bearing rats at 1 mg dose (experiment-1). The assay is classed as functional. Summed up: as §3
The species named for assay [34] is Rattus norvegicus. Nature of the assay: Initial tumor number in DMBA-induced tumor bearing rats at 4 mg dose (experiment-2). It is filed as functional. Summed up:
as §3

The species entered for assay [35] is Rattus norvegicus. In words: Change in DMBA-induced tumor area in rats after 28 day therapy at 1 mg dose (experiment-1). The assay is classed as functional. Summed up:
as §3

Values joined by “and” are separate entries in the source; they are usually repeats but may differ in a detail not shown here. Equal values may be shown once.

T1 sequence (O08537 whole entry, looked up): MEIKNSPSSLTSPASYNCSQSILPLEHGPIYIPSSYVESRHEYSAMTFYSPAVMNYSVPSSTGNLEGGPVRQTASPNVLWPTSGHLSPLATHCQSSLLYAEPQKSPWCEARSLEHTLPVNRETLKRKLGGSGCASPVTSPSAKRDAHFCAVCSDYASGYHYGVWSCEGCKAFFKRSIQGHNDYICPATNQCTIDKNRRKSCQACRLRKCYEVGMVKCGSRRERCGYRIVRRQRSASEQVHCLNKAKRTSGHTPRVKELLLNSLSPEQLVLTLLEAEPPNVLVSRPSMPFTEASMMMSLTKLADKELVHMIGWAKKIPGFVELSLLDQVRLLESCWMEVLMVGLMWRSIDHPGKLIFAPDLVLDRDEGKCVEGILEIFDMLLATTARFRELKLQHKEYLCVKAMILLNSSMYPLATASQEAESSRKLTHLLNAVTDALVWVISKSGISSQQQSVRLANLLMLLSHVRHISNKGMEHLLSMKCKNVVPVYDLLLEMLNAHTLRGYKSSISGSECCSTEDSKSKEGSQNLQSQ
T1 sequence (P19785 whole entry, looked up): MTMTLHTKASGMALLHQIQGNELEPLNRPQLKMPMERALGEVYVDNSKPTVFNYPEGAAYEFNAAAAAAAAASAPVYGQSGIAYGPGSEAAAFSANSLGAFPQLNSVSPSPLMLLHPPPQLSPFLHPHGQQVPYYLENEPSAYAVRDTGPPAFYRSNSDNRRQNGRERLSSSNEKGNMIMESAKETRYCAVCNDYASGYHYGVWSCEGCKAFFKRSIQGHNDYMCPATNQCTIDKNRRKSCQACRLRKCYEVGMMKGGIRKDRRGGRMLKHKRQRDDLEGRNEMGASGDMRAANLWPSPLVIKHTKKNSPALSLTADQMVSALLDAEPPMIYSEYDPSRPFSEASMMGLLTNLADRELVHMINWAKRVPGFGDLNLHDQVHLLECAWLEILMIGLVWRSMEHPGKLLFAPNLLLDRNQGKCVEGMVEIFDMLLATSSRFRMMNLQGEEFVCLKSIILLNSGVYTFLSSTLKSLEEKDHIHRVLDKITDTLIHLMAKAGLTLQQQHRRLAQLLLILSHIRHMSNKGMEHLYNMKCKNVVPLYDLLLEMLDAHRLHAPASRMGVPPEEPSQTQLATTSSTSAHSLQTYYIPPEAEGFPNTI

`CCn1c2c(c3cc(O)ccc31)CCc1cc(O)ccc1-2`: in [1], the relative binding affinity (RBA) worked out at 13. Further, the Activity in the assay on MCF7 [2] is 760; with MCF7 [3] it was 25840. Also, the cell number was determined as 4600 in the assay on MCF7 [4] and 28200 in the assay on MCF7 [5].
In turn, `CCn1c2cc(O)ccc2c2ccc3ccc(O)cc3c21` returned a relative binding affinity (RBA) in [1] of 3.6.
On the same count and under the same terms, to `CCCn1c2cc(O)ccc2c2ccc3cc(O)ccc3c21` belongs 13; to `Cn1c2c(c3ccc(O)cc31)CCc1cc(O)ccc1-2`, 9.6.
Broadly, the T/C is the ratio of treated to control. As to `CC/C(=C(\c1ccccc1)c1ccc(OCCN(C)C)cc1)c1ccccc1` [TAMOXIFEN], the Activity in the assay on MCF7 [2] turned out to be 80; in the assay on MCF7 [3] it was 1850. Moreover, the T/C in the assay with MCF7 [6] is 2% and 12%; in the assay with MCF7 [7], 0% and 6%. Moreover, the “Change in tumor area” value in the assay listed under Rattus norvegicus [8] is 136%; in the assay listed under Rattus norvegicus [15], -57%. Further, the Effect is on record as 22% in the assay listed under Rattus norvegicus [9], 7% in the assay filed under Rattus norvegicus [10], 44% in the assay filed under Rattus norvegicus [11] and 27% in the assay filed under Rattus norvegicus [12]. Also, the “No. of new tumors” value in the assay filed under Rattus norvegicus [13] is 24. The compound also yielded a No. of tumors in the assay listed under Rattus norvegicus [14] of 31. The cell number with MCF7 [4] was determined as 2000; in the assay on MCF7 [5], 4800.
Turning to `CCCCn1c2cc(O)ccc2c2ccc3cc(O)ccc3c21`, the relative binding affinity (RBA) in [1] was found to be 2.3.
Same read-out and setting: to `CCn1c2ccc(O)cc2c2ccc3ccc(O)cc3c21` belongs 0.08.
`CCn1c2c(c3ccc(OC(C)=O)cc31)CCc1cc(OC(C)=O)ccc1-2`: the Activity is 20.3 in assay [16], 29.3 in assay [17], 43.9 in assay [18] and 45.8 in [19].
In turn, `CCn1c2ccc(O)cc2c2ccc3c(O)cccc3c21` yielded a relative binding affinity (RBA) in assay [1] of 0.1.
Consider `CCCn1c2c(c3ccc(O)cc31)CCc1cc(O)ccc1-2`, for which, in assay [1], the relative binding affinity (RBA) is 38.
On the same count and under the same terms, to `CCn1c2cc(O)ccc2c2ccc3cc(O)ccc3c21` belongs 20.
In turn, `CCCCn1c2c(c3ccc(O)cc31)CCc1cc(O)ccc1-2` came in with a relative binding affinity (RBA) in assay [1] of 9.5.
On the same count and under the same terms, to `Cn1c2cc(O)ccc2c2ccc3cc(O)ccc3c21` belongs 9.5.
`CCn1c2ccc(OC(C)=O)cc2c2ccc3cc(OC(C)=O)ccc3c21`: the Effect came out at 12 in assay [16]; 13.7 in [17]; 15.1 in [18]; 14.4 in assay [19]; 18.1 in [20]; 3% in the assay listed under Rattus norvegicus [21]. Also, the Effect was 8% in the assay filed under Rattus norvegicus [22]; 6% in the assay filed under Rattus norvegicus [23]; 10% in the assay filed under Rattus norvegicus [24]; 70% in the assay filed under Rattus norvegicus [27]; 19% in the assay filed under Rattus norvegicus [28]; 59% in the assay filed under Rattus norvegicus [29]. In the assay listed under Rattus norvegicus [30], this compound registered an Effect of 25%. The figures for the “Change of tumor area” value in the assay listed under Rattus norvegicus [25] and in the assay filed under Rattus norvegicus [26] were 561% and 111%, respectively. The “No. of new tumors” value stood at 41 in the assay filed under Rattus norvegicus [31] and 45 in the assay filed under Rattus norvegicus [32]. Also, the No. of tumors in the assay filed under Rattus norvegicus [33] was found to be 22; in the assay filed under Rattus norvegicus [34] it was 23. The compound also displayed a Median in the assay listed under Rattus norvegicus [35] of 493%. The Range in the assay listed under Rattus norvegicus [35] was -29%.
Turning to `CCn1c2c(c3cc(O)ccc31)CCc1ccccc1-2`, the relative binding affinity (RBA) in assay [1] came to 0.06.
